The values below come from ChEMBL document CHEMBL1124920, “cis-diamineplatinum (II) complexes containing phosphono carboxylate ligands as antitumor agents” (J Med Chem, 1990).

The species entered for experiment [1] is Mus musculus. Description: Optimal dose in Sarcoma inoculated CFW mice. Format: functional, organism-based. A digest of the protocol:
(§1)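 Female CFW mice (18-25 g) were implanted ip with 2 × 10^6 Sarcoma 180 ascites cells on day 0. Compound was given ip in 0.5 mL water on day 1, with six mice per dose. The run lasted twice the control MST, and survivors were counted as dying then. Activity is % ILS of MST; >50% counts as active, and the maximum is 100%.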

The subject of experiment [2] is Mus musculus. Description: Number of surviving CFW mice bearing Sarcoma 180 ascites (S180a) (6 mice treated i.p.). Format: functional, organism-based. Summed up:
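Female CFW mice (18-25 g) implanted ip with 2 × 10^6 S180 ascites cells on day 0. Compound given ip in 0.5 mL water on day 1, adjusted to pH 7, six mice per dose. Vehicle and cisplatin control groups included. Run to twice control MST, survivors counted as dying that day. Read-out %ILS of MST; >50% active, maximum 100%.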

Experiment [3] deals with L1210. The experiment is described as follows: Antitumor activity (ip) against CDF1 mice bearing Leukemia L1210 cells. The class given is functional, organism-based. To be noted: Mus musculus. Summed up:
(§2)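 Female CDF1 mice (16-22 g) received 1 × 10^6 L1210 cells ip in 0.5 mL […] on day 0. Test compound was given in 0.5 mL water on day 1, with six mice per dose. The study ended at 3× the control mean survival time (MST), and survivors were scored as dying that day. ILS is the % increase in MST over controls; >25% counts as active, and the maximum possible is 200%.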

Experiment [4] concerns L1210. Description: Optimal dose of the compound measured in mg/kg against CDF1 mice bearing L1210 leukemia cells. Format: functional, organism-based. To be noted: Mus musculus. A digest of the protocol:
as §2

Experiment [5] deals with Mus musculus. Description: Antitumor activity against CFW mice bearing Sarcoma 180 ascites (S180a) following i.p. administration. Format: functional, organism-based. A digest of the protocol:
as §1

In experiment [6] the test system is L1210. The experiment is described as follows: Antitumor activity (ip) against CDF1 mice bearing Leukemia L1210 cells in 6 mice. The class given is functional, organism-based. The settings on record: Mus musculus. A digest of the protocol:
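Female CDF1 mice (16-22 g) inoculated ip with 1 × 10^6 L1210 cells in 0.5 mL […] on day 0. Compound given day 1 in 0.5 mL water, six mice per dose. Vehicle controls and cisplatin 8 mg/kg positive controls included. Run to 3× control MST, survivors scored as dying then. Read-out %ILS of MST; >25% active, maximum 200%.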

The test system of experiment [7] is M5076. Description: Antitumor activity of the best % ILS of platinum-phospono carboxylate complex against subcutaneously implanted M5076 reticulum cell sarcoma. The class given is functional. Summed up: (§3)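 BDF1 mice of either sex (6-10 weeks) were implanted sc on day 0 with ~25 mg M5076 tumor fragments. Dosing was iv on days 5, 9, 13 and 17, with doses given per injection, in groups of eight. Study ended on day 75. Read-outs were % ILS of MST and T-C, the difference in median days for tumors to reach 1 g. Active means ILS ≥25% or T-C >13 days.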

Experiment [8] has as its system M5076. Description: Optimum dose measured in mg/kg. Format: functional, organism-based.
The subject of experiment [9] is M5076. The experiment is described as follows: Relative median time for tumors to reach 1 g in drug-treated groups and the control group (T-C in days). Format: functional. A digest of the protocol:
as §3

Broadly, the ILS is how much longer treated animals lived than controls. A lower ILS goes with little gain in survival. In the case of CARBOPLATIN, the DOSE in the experiment filed under Mus musculus [1] is 120 mg/kg; with L1210 [4], 80 mg/kg. Besides, the Survivors with Mus musculus [2] came to 4; with L1210 [6], 0. Moreover, the values for the ILS with L1210 [3] and in the experiment with Mus musculus [5] were 90% and 95%, respectively.

Turning to CISPLATIN, the ILS in the experiment with M5076 [7] was determined as 28%; in the experiment with L1210 [3], 87%; with Mus musculus [5], 81%. Moreover, the DOSE in the experiment listed under Mus musculus [1] came out at 8 mg/kg; in the experiment on M5076 [8] it was 5; in the experiment with L1210 [4], 8 mg/kg. Besides, the Survivors with Mus musculus [2] worked out at 3; with L1210 [6], 0. The T-C in the experiment with M5076 [9] is 25.
